Source: ChEMBL document CHEMBL1152851, “Synthesis, cytotoxicity and effects of some 1,2,4-triazole and 1,3,4-thiadiazole derivatives on immunocompetent cells” (Eur J Med Chem, 2009)

Assays:
[1] = Stimulation of immune response in pretreated thymocytes isolated from Graffi myeloid tumor bearing hamster assessed as ratio of migration area of experimental cells to control cells after 16 hrs by indirect agarose technique; format: cell-based; conditions: cricetinae, thymocyte
Procedure, shortened: (§1)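 Cells came from treated tumor-bearing hamsters: spleen cells, thymocytes or blood lymphocytes. They were loaded into 3-mm wells cut in an agarose monolayer in 50 mm Petri dishes and kept 16 h at 37 °C, 5% CO2. The migration area was then measured. The migration index (LIF) is the ratio of experimental to control migration area. Values are means of three experiments.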

[2] = Stimulation of immune response in pretreated thymocytes isolated from Graffi myeloid tumor bearing hamster assessed as migration area after 16 hrs by indirect agarose technique; format: cell-based; conditions: cricetinae, thymocyte; procedure, shortened: as §1
[3] = system: PBL; test: Stimulation of immune response in pretreated PBL isolated from Graffi myeloid tumor bearing hamster assessed as rosette formation; format: cell-based; conditions: cricetinae
[4] = system: PBL; test: Cytotoxicity against PBL isolated from solid form of Graffi myeloid tumor bearing hamster pretreated at 0.5 mg/ml, ip for 5 days measured after 24 hrs by trypan blue assay; conditions: Cricetinae
Procedure, shortened: (§2)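 Tumor-bearing hamsters first received compound at 0.5 mg/ml i.p. Thymocytes or blood lymphocytes were isolated five days later. These were exposed in vitro to serial dilutions of a DMSO stock (5 mg/ml) for 24 h at 37 °C, 5% CO2, then scored with 0.2% trypan blue. Each IC50 is the mean of three parallel samples in three independent experiments.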

[5] = Stimulation of immune response in pretreated spleen cells isolated from Graffi myeloid tumor bearing hamster assessed as rosette formation; format: cell-based; conditions: cricetinae
[6] = system: PBL; test: Stimulation of immune response in pretreated […] isolated from Graffi myeloid tumor bearing hamster assessed as number of plaque forming cells after 24 hrs […]; format: cell-based; conditions: cricetinae
[7] = Stimulation of immune response in pretreated spleen cells isolated from Graffi myeloid tumor bearing hamster assessed as number of plaque forming cells after 24 hrs by modified agar-plate method; format: cell-based; conditions: cricetinae
Procedure, shortened: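 Plaque-forming (haemolysin-producing B) cells were counted by the Cunningham–Szenberg method. Cells from treated tumor-bearing hamsters were mixed with complement and sheep red blood cells and loaded into chambers. Haemolytic zones were counted per 10⁶ lymphocytes. Values are means of three experiments, compared against cells from control animals.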

[8] = Stimulation of immune response in pretreated spleen cells isolated from Graffi myeloid tumor bearing hamster assessed as migration area after 16 hrs by indirect agarose technique; format: cell-based; conditions: cricetinae; procedure, shortened: as §1
[9] = Stimulation of immune response in pretreated thymocytes isolated from Graffi myeloid tumor bearing hamster assessed as rosette formation; format: cell-based; conditions: cricetinae, thymocyte
[10] = Cytotoxicity against thymocytes isolated from solid form of Graffi myeloid tumor bearing hamster pretreated at 0.5 mg/ml, ip for 5 days measured after 24 hrs by trypan blue assay; conditions: cricetinae, thymocyte; procedure, shortened: as §2
[11] = Cytotoxicity against solid form of Graffi myeloid tumor bearing hamster thymocytes after 24 hrs by trypan blue assay; format: cell-based; conditions: cricetinae, thymocyte
Procedure, shortened: (§3)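 Thymocytes and peripheral blood lymphocytes came from sexually mature hamsters bearing solid Graffi myeloid tumor. Compounds were made up at 0.5 mg/ml in DMSO, and this stock was diluted 1:10, 1:100, 1:1000 and 1:100,000. Equal volumes of cells and dilution were mixed and held 24 h at 37 °C in humidified 5% CO2. Survival was scored by 0.2% trypan blue exclusion under the microscope, and IC50 was derived.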

[12] = system: PBL; test: Cytotoxicity against solid form of Graffi myeloid tumor bearing hamster PBL after 24 hrs by trypan blue assay; format: cell-based; conditions: Cricetinae; procedure, shortened: as §3
[13] = Stimulation of immune response in pretreated thymocytes isolated from Graffi myeloid tumor bearing hamster assessed as number of plaque forming cells after 24 hrs […]; format: cell-based; conditions: cricetinae, thymocyte
[14] = system: PBL; test: Stimulation of immune response in pretreated PBL isolated from Graffi myeloid tumor bearing hamster assessed as ratio of migration area of experimental cells to control cells after 16 hrs by indirect agarose technique; format: cell-based; conditions: cricetinae; procedure, shortened: as §1
[15] = system: PBL; test: Stimulation of immune response in pretreated PBL isolated from Graffi myeloid tumor bearing hamster assessed as migration area after 16 hrs by indirect agarose technique; format: cell-based; conditions: cricetinae; procedure, shortened: as §1
[16] = Stimulation of immune response in pretreated spleen cells isolated from Graffi myeloid tumor bearing hamster assessed as ratio of migration area of experimental cells to control cells after 16 hrs by indirect agarose technique; format: cell-based; conditions: cricetinae; procedure, shortened: as §1
[17] = Cytotoxicity against pretreated spleen cells isolated from Graffi myeloid tumor bearing hamster assessed as full lysis; format: cell-based; conditions: cricetinae

SMILES | Ratio [1] | Activity [2] | Activity [3] | Activity [5] | Activity [6] | Activity [7] | Activity [8] | Activity [9] | Activity [13] | Ratio [14] | Activity [15] | Ratio [16] | IC50 [4] | IC50 [10] | IC50 [11] | IC50 [12] | Activity [17]
CCNC(=S)NNC(=O)c1ccc(-c2ccccc2)s1 | 0.104 | 202 mm2 | Not Active | Not Active | 5200 | 2010 | 822 mm2 | Not Active | 7800 | – | – | – | 320 nM | 3500 nM | 2100 nM | 1640 nM | –
Nn1c(-c2ccc(-c3ccccc3)s2)n[nH]c1=S | 0.954 | 1836 mm2 | Not Active | Not Active | 19920 | 4700 | 2332 mm2 | Not Active | 19200 | – | – | – | 12 nM | 0.001 nM | 240 nM | – | –
CCNC(=S)NNC(=O)c1cc2c(s1)CCCC2 | 0.08 | 146 mm2 | Not Active | Not Active | 768 | – | – | Not Active | 2040 | – | – | – | 14 nM | – | 110 nM | – | Toxic

Continued, in another order:

Ratio [1] | Activity [2] | Activity [3] | Activity [5] | Activity [6] | Activity [7] | Activity [8] | Activity [9] | Activity [13] | Ratio [14] | Activity [15] | Ratio [16] | SMILES | IC50 [4] | IC50 [10] | IC50 [11] | IC50 [12] | Activity [17]
0.581 | 1118 mm2 | Not Active | Not Active | 14288 | 3928 | 1788 mm2 | Not Active | 15300 | – | – | – | CCNc1nnc(-c2cc3c(s2)CCCC3)s1 | 410 nM | 0.0052 nM | 260 nM | 320 nM | –
0.532 | 1024 mm2 | Not Active | Not Active | 5869 | 3920 | 1286 mm2 | Not Active | 7250 | 1.654 | 1800 mm2 | – | Nn1c(-c2cc3c(s2)CCCC3)n[nH]c1=S | 140 nM | 12 nM | 2200 nM | 2670 nM | –
0.518 | 997 mm2 | Not Active | Not Active | 4992 | 3700 | 1823 mm2 | Not Active | 5287 | 0.001 | – | 0 | CCn1c(-c2cc3c(s2)CCCC3)n[nH]c1=S | 290 nM | 460 nM | 120 nM | 1810 nM | –
